Paper PMC10432884 (Clinical and Translational Science, 2023)
“Also recorded” adds a separate entry of the source. Like-named read-outs stand apart in the source and are kept apart here.

Experiments:
[1] = system: healthy subjects
[2] = MAD phase pharmacokinetics; type: in vivo, human; conditions: for PTR, GeoMean / PTR, Median: peak-to-trough ratio; for R max, GeoMean / R max, Median: accumulation ratio from C max; for R through, GeoMean / R through, Median: accumulation ratio from C trough; for t 1/2_eff, Median / t 1/2_eff, GeoMean: effective half-life based on accumulation
In short: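 MAD phase, 2–15 mg q.d. oral for 14 days. Plasma was sampled predose daily and 15 min–48 h on days 1 and 14. Urine was pooled over 24 h on days 1 and 14. One CSF sample was taken 3 h postdose on day 7 (10 mg cohort). All matrices were assayed by validated LC-MS/MS. Derived: Cmax, Tmax, t1/2, AUCτ, Ctrough, peak-to-trough ratio, accumulation ratios, and CSF/plasma ratio corrected for protein binding. Results reported as geometric means (95% CI) and medians.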

[3] = MAD pooled zagociguat group (n = 32)
[4] = same subject, 2 mg q.d., day 30

Fc1ccccc1Cc1nc(-c2nc(C(F)(F)F)n[nH]2)cn2ccnc12 [zagociguat, 8‐(2‐fluorobenzyl)‐6‐(3‐(trifluoromethyl)‐1H‐1,2,4‐triazol‐5‐yl)imidazo[1,2‐a]pyrazine]
Subjects discontinued from study drug due to ≥1 TEAE ([1]; MAD 2 mg (n = 8)): 0 n | Subjects with ≥1 SAE ([1]; MAD 2 mg (n = 8)): 0 n | Subjects with ≥1 TEAE ([1]; MAD 2 mg (n = 8)): 6 (75%) n (%) | Subjects with ≥1 study drug related TEAE ([1]; MAD 2 mg (n = 8)): 6 n | TEAEs ([1]; MAD 2 mg (n = 8)): 17 n | Subjects discontinued from study drug due to ≥1 TEAE ([1]; MAD 5 mg (n = 8)): 0 n | Subjects with ≥1 SAE ([1]; MAD 5 mg (n = 8)): 0 n | Subjects with ≥1 TEAE ([1]; MAD 5 mg (n = 8)): 8 (100%) n (%) | Subjects with ≥1 study drug related TEAE ([1]; MAD 5 mg (n = 8)): 7 n | TEAEs ([1]; MAD 5 mg (n = 8)): 27 n | Subjects discontinued from study drug due to ≥1 TEAE ([1]; MAD 10 mg (n = 8)): 0 n | Subjects with ≥1 SAE ([1]; MAD 10 mg (n = 8)): 0 n | Subjects with ≥1 TEAE ([1]; MAD 10 mg (n = 8)): 8 (100%) n (%) | Subjects with ≥1 study drug related TEAE ([1]; MAD 10 mg (n = 8)): 5 n | TEAEs ([1]; MAD 10 mg (n = 8)): 19 n | Subjects with GI TEAEs ([1]; MAD 10 mg group): five | Subjects discontinued from study drug due to ≥1 TEAE ([1]; MAD 15 mg (n = 8)): 0 n | Subjects with ≥1 SAE ([1]; MAD 15 mg (n = 8)): 0 n | Subjects with ≥1 study drug related TEAE ([1]; MAD 15 mg (n = 8)): 5 n | TEAEs ([1]; MAD 15 mg (n = 8)): 18 n | Orthostatic hypotension events ([1]; MAD phase): No orthostatic hypotension events | Subjects discontinued from study drug due to ≥1 TEAE [1, 3]: 0 n | Subjects with ≥1 SAE [1, 3]: 0 n | Subjects with ≥1 study drug related TEAE [1, 3]: 23 n | TEAEs [1, 3]: 81 n | Tolerability ([1]; multiple doses up to 15 mg q.d. for 14 days): well‐tolerated with no safety signals | AST, peak ([1]; one subject, 2 mg q.d., day 16 (after last dose), normal range < 35 U/L): 49 U/L | ALT, peak ([1]; one subject, 2 mg q.d., day 16 (after last dose), normal range < 45 U/L): 92 U/L | GGT, peak ([1]; one subject, 2 mg q.d., day 16 (after last dose), normal range < 55 U/L): 22 U/L | ALT at follow-up [1, 4]: 49 U/L | AST at follow-up [1, 4]: 43 U/L | GGT at follow-up [1, 4]: 23 U/L | CNS penetration ([2]; CSF sampling during the MAD phase): confirmed by cerebrospinal fluid sampling; also recorded: confirmed by CSF sampling | Dose level from which detectable in urine ([2]; MAD): 2 mg | C trough, GeoMean ([2]; MAD 2 mg q.d., day 1): 161.13 ng/mL | C trough, Median ([2]; MAD 2 mg q.d., day 1): 157.0 ng/mL | PTR, GeoMean ([2]; MAD 2 mg q.d., day 1): 1.62 | PTR, Median ([2]; MAD 2 mg q.d., day 1): 1.64 | PTR, GeoMean ([2]; MAD 2 mg q.d., day 14): 1.41 | PTR, Median ([2]; MAD 2 mg q.d., day 14): 1.40 | R max, GeoMean ([2]; MAD 2 mg q.d.): 3.38 | R max, Median ([2]; MAD 2 mg q.d.): 3.32 | R through, GeoMean ([2]; MAD 2 mg q.d.): 3.87 | R through, Median ([2]; MAD 2 mg q.d.): 4.06 | t 1/2_eff, Median ([2]; MAD 2 mg q.d.): 54.46 h | PTR, GeoMean ([2]; MAD 5 mg q.d., day 1): 1.55 | PTR, Median ([2]; MAD 5 mg q.d., day 1): 1.50 | PTR, GeoMean ([2]; MAD 5 mg q.d., day 14): 1.35 | PTR, Median ([2]; MAD 5 mg q.d., day 14): 1.34 | R max, GeoMean ([2]; MAD 5 mg q.d.): 3.45 | R max, Median ([2]; MAD 5 mg q.d.): 3.56 | R through, GeoMean ([2]; MAD 5 mg q.d.): 3.98 | R through, Median ([2]; MAD 5 mg q.d.): 3.79 | t 1/2_eff, GeoMean ([2]; MAD 5 mg q.d.): 54.60 h | t 1/2_eff, Median ([2]; MAD 5 mg q.d.): 56.63 h | PTR, Median ([2]; MAD 10 mg q.d., day 1): 1.36 | PTR, GeoMean ([2]; MAD 10 mg q.d., day 14): 1.37 | PTR, Median ([2]; MAD 10 mg q.d., day 14): 1.37 | R max, GeoMean ([2]; MAD 10 mg q.d.): 3.60 | R max, Median ([2]; MAD 10 mg q.d.): 3.68 | R through, GeoMean ([2]; MAD 10 mg q.d.): 3.79 | R through, Median ([2]; MAD 10 mg q.d.): 3.56 | t 1/2_eff, GeoMean ([2]; MAD 10 mg q.d.): 54.29 h | t 1/2_eff, Median ([2]; MAD 10 mg q.d.): 54.53 h | C trough, GeoMean ([2]; MAD 15 mg q.d., day 1): 1173.20 ng/mL | C trough, Median ([2]; MAD 15 mg q.d., day 1): 1165 ng/mL | PTR, GeoMean ([2]; MAD 15 mg q.d., day 1): 1.38 | PTR, Median ([2]; MAD 15 mg q.d., day 1): 1.37 | C trough, GeoMean ([2]; MAD 15 mg q.d., day 11): 4149.25 ng/mL | C trough, Median ([2]; MAD 15 mg q.d., day 11): 4140 ng/mL | C trough, GeoMean ([2]; MAD 15 mg q.d., day 12): 4246.79 ng/mL | C trough, Median ([2]; MAD 15 mg q.d., day 12): 4140 ng/mL | C trough, GeoMean ([2]; MAD 15 mg q.d., day 13): 4157.21 ng/mL | C trough, Median ([2]; MAD 15 mg q.d., day 13): 4160 ng/mL | C trough, GeoMean ([2]; MAD 15 mg q.d., day 14): 4377.90 ng/mL | C trough, Median ([2]; MAD 15 mg q.d., day 14): 4275 ng/mL | PTR, GeoMean ([2]; MAD 15 mg q.d., day 14): 1.35 | PTR, Median ([2]; MAD 15 mg q.d., day 14): 1.33
